Source: ChEMBL document CHEMBL1122810 (J Med Chem, 1984)

How the values were obtained:
Mus musculus [1] = assay: Inoculation of 10 e5 L1210 cells, ip, on day 0, & treatment was started on day 1 with the administration of the compound, ip, in groups of five B6D2F1J male mice at dose 0.5 mg/kg; assay type: functional
H35 [2] = assay: Growth inhibition of H35 cell lines; assay type: functional, cell-based; settings: Rattus norvegicus
In short: (§1)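 H35 rat hepatoma cells and the transport-defective H35R0.3 subline, which has normal DHFR content, were incubated with drug for 72 h, and the IC50 was determined.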

Mus musculus [3] = assay: Inoculation of 10 e5 L1210 cells, ip, on day 0, & treatment was started on day 1 with the administration of the compound, ip, in groups of five B6D2F1J male mice at dose 0.5 mg/kg; 14-20; assay type: functional
In short: (§2)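 Vehicle sterile 0.9% NaCl, ip. Dosing on days 1-10: twice daily on days 1-4 and 7-10, once daily on days 5 and 6 with a double dose given on those days. Endpoint is increase in life span (ILS) versus untreated controls. Doses are also stated as MTX-equivalent doses rounded to the nearest mg/kg.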

H35R0.3 [4] = assay: Growth inhibition of H35R0.3 cell lines; assay type: functional, cell-based; settings: Rattus norvegicus; in short: as §1
Mus musculus [5] = assay: Inoculation of 10 e5 L1210 cells, ip, on day 0, & treatment was started on day1 with the administration of the compound, ip, in groups of five B6D2F1J male mice at dose 1 mg/kg; assay type: functional
In short: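 Male B6D2F1J mice, five per group, received 10^5 L1210 cells ip on day 0. From day 1, drug in sterile 0.9% NaCl was injected ip twice daily on days 1–4 and 7–10, with one double dose on each of days 5 and 6. […]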

Mus musculus [6] = assay: Inoculation of 10 e5 L1210 cells, ip, on day 0, & treatment was started on day 1 with the administration of the compound, ip, in groups of five B6D2F1J male mice at dose 1.0 mg/kg; T=19; C=9; assay type: functional
Mus musculus [7] = assay: Inoculation of 10 e5 L1210 cells, ip, on day 0, & treatment was started on day 1 with the administration of the compound, ip, in groups of five B6D2F1J male mice at dose 1.0 mg/kg; 17-22; assay type: functional; in short: as §2
L1210 [8] = assay: Growth inhibition of L1210 cell lines; assay type: functional, cell-based; settings: Mus musculus
In short: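 L1210 murine leukemia cells were incubated with drug in culture for 48 h. Percent cell growth relative to untreated controls was plotted against concentration to obtain the IC50.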

Mus musculus [9] = assay: Inoculation of 10 e5 L1210 cells, ip, on day 0, & treatment was started on day 1 with the administration of the compound, ip, in groups of five B6D2F1J male mice at dose 0.5 mg/kg; T =18; C=9; assay type: functional
Mus musculus [10] = assay: Inoculation of 10 e5 L1210 cells, ip, on day 0, & treatment was started on day1 with the administration of the compound, ip, in groups of five B6D2F1J male mice at dose 0.5 mg/kg
Mus musculus [11] = assay: Inoculation of 10 e5 L1210 cells, ip, on day 0, & treatment was started on day 1 with the administration of the compound, ip, in groups of five B6D2F1J male mice at dose 1.0 mg/kg
L1210 [12] = assay: (§3) Cytotoxic activity with respect to methotrexate; assay type: functional, Mus musculus
Mus musculus [13] = assay: Inoculation of 10 e5 L1210 cells, ip, on day 0, & treatment was started on day 1 with the administration of the compound, ip, in groups of five B6D2F1J male mice at dose 20 mg/kg; assay type: functional
Dihydrofolate reductase = target: T1, Dihydrofolate reductase (Mus musculus, UniProt P00375); assay: Inhibitory activity towards dihydrofolate reductase in L1210 murine leukemia cell lines; assay type: cell-based
T1 sequence (P00375 whole entry): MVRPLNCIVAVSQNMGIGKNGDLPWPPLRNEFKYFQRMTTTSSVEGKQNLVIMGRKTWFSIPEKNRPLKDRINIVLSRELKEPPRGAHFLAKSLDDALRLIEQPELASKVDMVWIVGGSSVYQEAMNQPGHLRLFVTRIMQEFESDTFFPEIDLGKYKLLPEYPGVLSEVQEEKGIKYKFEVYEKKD

H35R0.3 [14] = assay: as §3; assay type: functional, Rattus norvegicus
H35 [15] = assay: as §3; assay type: functional, Rattus norvegicus
Mus musculus [16] = assay: Inoculation of 10 e5 L1210 cells, ip, on day 0, & treatment was started on day 1 with the administration of the compound, ip, in groups of five B6D2F1J male mice at dose 40 mg/kg; assay type: functional
Mus musculus [17] = assay: Inoculation of 10 e5 L1210 cells, ip, on day 0, & treatment was started on day 1 with the administration of the compound, ip, in groups of five B6D2F1J male mice at dose 10 mg/kg; assay type: functional

| SMILES | 7-day weight change (Mus musculus [1]) [%] | IC50 (H35 [2]) [nM] | Survival range (Mus musculus [3]) | IC50 (H35R0.3 [4]) [nM] | 7-day weight change (Mus musculus [5]) [%] | median survival (days) (Mus musculus [6]) | Survival range (Mus musculus [7]) | IC50 (L1210 [8]) [nM] | median survival (days) (Mus musculus [9]) | ILS at 0.5 mg/kg (Mus musculus [10]) [%] | ILS at 1 mg/kg (Mus musculus [11]) [%] | Relative activity (L1210 [12]) | 7-day weight change (Mus musculus [13]) [%] | IC50 (Dihydrofolate reductase) [nM] | Relative activity (H35R0.3 [14]) | Relative activity (H35 [15]) | 7-day weight change (Mus musculus [16]) [%] | 7-day weight change (Mus musculus [17]) [%] |
| --- | --- | --- | --- | --- | --- | --- | --- | --- | --- | --- | --- | --- | --- | --- | --- | --- | --- | --- |
| CN(Cc1cnc2nc(N)nc(N)c2n1)c1ccc(C(=O)N[C@@H](CCC(=O)O)C(=O)O)cc1 [METHOTREXATE] | 0 | 10 | 20 | 1800 | -9 | 19 | 22 | 24 | 18 | 100 | 111 |  |  |  |  |  |  |  |
| CN(Cc1cnc2nc(N)nc(N)c2n1)c1ccc(C(=O)NC(CCC(=O)NCCCCC(N)C(=O)O)C(=O)O)cc1 (stereo unspecified) |  | 400 |  | 6000 |  |  |  | 760 |  |  |  | 0.032 | 5 | 87 | 0.3 | 0.025 | 2 | 11 |
